Source: PMC8286830 (Biochemical Journal, 2021)
Values joined by “and” are separate entries in the source; they are usually repeats but may differ in a detail not shown here. Identical values can stand only once. “Also recorded” adds a separate entry of the source.

Experiments:
N-TgCEN1 [1] = test: Turbidimetry at 340 nm, N-TgCEN1; format: physicochemical, Toxoplasma gondii; conditions: 20 µM, 1 mM CaCl2, 20 mM KCl pH 7.5, 37°C
Procedure, shortened: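 Recombinant N-domain (1–94) or C-domain (95–169), Ni-affinity purified. A340 followed over time in a 1 cm cuvette. Standard conditions: 20 µM protein, 20 mM Tris–HCl, 20 mM KCl pH 7.5, 1 mM CaCl2, 37°C. Conditions also varied: CaCl2 0–2 mM, temperature 4–45°C, protein 5–50 µM, KCl 0–150 mM, or 600 µM ANS added.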

N-TgCEN1 [2] = test: DLS particle size of N-TgCEN1; format: physicochemical, Toxoplasma gondii; conditions: 10 µM
Procedure, shortened: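 Domains produced in E. coli Rosetta: N-domain residues 1–94 and C-domain 95–169. […] 10 µM protein in 20 mM Tris–HCl pH 7.5, 1 mM CaCl2, at selected KCl concentrations or with 600 µM ANS. Samples centrifuged at 21 000 g for ≥30 min; filtered buffers. Hydrodynamic diameter reported as number distribution (633 nm laser, 173°).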

TgCEN1 [3] = test: Turbidimetry at 340 nm, TgCEN1 self-assembly; format: physicochemical, Toxoplasma gondii
Procedure, shortened: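 Full-length protein (E. coli Rosetta) at 20 µM in 20 mM Tris–HCl, 20 mM KCl pH 7.5, 37°C, A340 recorded versus time. Run with 1 mM CaCl2, with 1 mM EGTA, or with EGTA added to Ca2+-saturated protein. Ca2+ series 5–2000 µM, read at 25 min versus metal/protein ratio. Also varied: temperature 4–45°C, protein 5–50 µM, KCl 0–150 mM, and 600 µM ANS.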

TgCEN1 [4] = test: DLS particle size of TgCEN1; format: physicochemical, Toxoplasma gondii
TgCEN1 [5] = test: DLS thermal ramping of TgCEN1; format: physicochemical, Toxoplasma gondii; conditions: 5 µM protein, 1 mM CaCl2, pH 7.5
Procedure, shortened: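 Full-length recombinant protein (E. coli Rosetta) at 5 µM with 1 mM CaCl2 in 20 mM Tris–HCl, 20 mM KCl pH 7.5, clarified by centrifugation. Temperature stepped from 15 to 45°C in 1°C increments, with DLS size measured at each step. Z-average (intensity-weighted mean hydrodynamic size) recorded; midpoint from logistic fit.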

[6] = via N-terminal EF-hands, in vitro; cited from earlier work
Δ21TgCEN1 [7] = target: T1, Δ21TgCEN1 (Toxoplasma gondii, UniProt A0A125YHX7); test: Turbidimetry at 340 nm, Δ21TgCEN1; format: physicochemical
T1 sequence (A0A125YHX7 22-169): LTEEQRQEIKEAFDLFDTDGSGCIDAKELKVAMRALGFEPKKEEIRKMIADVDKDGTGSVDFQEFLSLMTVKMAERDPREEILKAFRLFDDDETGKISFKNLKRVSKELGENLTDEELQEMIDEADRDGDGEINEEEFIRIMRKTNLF
Procedure, shortened: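 Construct lacking residues 1–21 (E. coli Rosetta) at 20 µM in 20 mM Tris–HCl, 20 mM KCl pH 7.5, 1 mM CaCl2, 37°C. A340 followed over time, before and after adding 50 µM synthetic N-terminal peptide (residues 1–21). Peptide alone with CaCl2 run as a control trace.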

Δ21TgCEN1 [8] = target: T1, Δ21TgCEN1; test: DLS particle size / count rate of Δ21TgCEN1; format: physicochemical; conditions: all other conditions: temperature, protein concentration, KCl, ANS
Procedure, shortened: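 Recombinant tag-free Δ21TgCEN1 from E. coli Rosetta (Ni affinity, TEV cleavage). For DLS, 10 µM protein in 20 mM Tris–HCl, 20 mM KCl pH 7.5 with 1 mM CaCl2 at 37°C was spun at 21 000 g for ≥30 min, then measured before and after adding 50 µM N21 peptide. Diameter was reported as number distribution. In parallel, A340 turbidity of 20 µM protein was followed over time.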

B1: N-TgCEN1: N-terminal domain of TgCEN1, 1–94 aa (protein)
chain: MHSRKGASSLPRGRGAGKKTELTEEQRQEIKEAFDLFDTDGSGCIDAKELKVAMRALGFEPKKEEIRKMIADVDKDGTGSVDFQEFLSLMTVKM
modifications: left off: His tag (from the Nickel affinity chromatography), end not stated, cleaved
- turbidity at 340 nm (N-TgCEN1 [1]): no turbidity changes at 340 nm
- particle diameter (N-TgCEN1 [2]; 1 mM CaCl2, 20 mM Tris–HCl, 20 mM KCl pH 7.5): 250 ± 1 nm
- association at high ionic strength (N-TgCEN1 [2]; selected KCl concentrations, 1 mM CaCl2, DLS): inhibition of association process

B2: TgCEN1: centrin isoform 1 from Toxoplasma gondii, full-length, overexpressed in E. coli (protein)
chain: MHSRKGASSLPRGRGAGKKTELTEEQRQEIKEAFDLFDTDGSGCIDAKELKVAMRALGFEPKKEEIRKMIADVDKDGTGSVDFQEFLSLMTVKMAERDPREEILKAFRLFDDDETGKISFKNLKRVSKELGENLTDEELQEMIDEADRDGDGEINEEEFIRIMRKTNLF
- self-assembly at high ionic strength (turbidity at 340 nm) (TgCEN1 [3]; 0–150 mM KCl, 20 mM Tris–HCl pH 7.5, 1 mM CaCl2, 37°C): clear inhibition of self-assembly process at high ionic strength
- turbidity at 340 nm (TgCEN1 [3]; 20 µM, 1 mM CaCl2, 20 mM Tris–HCl, 20 mM KCl pH 7.5, 37°C): clear increase in turbidity
- turbidity at 340 nm (TgCEN1 [3]; EGTA added to Ca^2+-saturated TgCEN1, 20 µM, pH 7.5, 37°C): significantly reduced
- turbidity change on Mg^2+ addition (TgCEN1 [3]; Mg^2+ up to 10 mM, data not shown): No changes in the turbidity profiles
- self-assembly rate and plateau (turbidity at 340 nm) (TgCEN1 [3]; increasing TgCEN1 concentration (5–50 µM), 1 mM CaCl2, 37°C): faster self-assembly process and a higher plateau
- self-assembly rate and plateau (turbidity at 340 nm) (TgCEN1 [3]; increasing temperature (4–45°C), 1 mM CaCl2): increase in the slope of the growth phase at 340 nm and a higher plateau
- light scattering below threshold concentration (TgCEN1 [3]; protein concentrations less than 5 µM): Low light scattering
- hydrodynamic diameter (TgCEN1 [4]; 10 µM, 1 mM CaCl2, 20 mM Tris–HCl, 20 mM KCl pH 7.5, 37°C, DLS number distribution, no additive): 570 ± 5 nm and ~570 nm
- number-averaged hydrodynamic diameter (TgCEN1 [4]; 10 µM, absence of Ca^2+ (1 mM EGTA), 20 mM Tris–HCl, 20 mM KCl pH 7.5, 37°C, DLS number distribution): 7.54 ± 0.01 nm
- association state (TgCEN1 [4]; 150 mM KCl, 1 mM CaCl2, 37°C): monomeric in solution
- hydrodynamic diameter (TgCEN1 [4]; high ionic strength (KCl), 20 mM Tris–HCl pH 7.5, 1 mM CaCl2, 37°C): ~7 nm
- hydrodynamic diameter (TgCEN1 [4]; low salt concentrations, 20 mM Tris–HCl pH 7.5, 1 mM CaCl2, 37°C): 600–800 nm
- z-average hydrodynamic diameter (TgCEN1 [5]; 15°C): ~230 nm
- z-average hydrodynamic diameter (TgCEN1 [5]; 45°C): ~470 nm
- Ca^2+ ions bound [6]: two Ca^2+ ions; also recorded: two high affinity Ca^2+-binding sites in the N-lobe

B3: Δ21TgCEN1: truncated variant of TgCEN1 lacking the first 21 residues (22–169) (protein)
chain: T1 sequence (A0A125YHX7 22-169)
- turbidity at 340 nm (Δ21TgCEN1 [7]; 1 mM CaCl2, same conditions as full-length (20 µM, 37°C, pH 7.5)): no changes in turbidity at 340 nm
- self-assembly process (Δ21TgCEN1 [7]; removal of the first 21 residues, Ca^2+): completely abolished
- turbidity or size distribution changes (Δ21TgCEN1 [8]): No changes in turbidity or size distribution
